Source: ChEMBL document CHEMBL1240400, “Comparative in vitro activities of nemonoxacin (TG-873870), a novel nonfluorinated quinolone, and other quinolones against clinical isolates” (2010)
Converted amounts (≈) assume the structure as drawn.

Experiments:
Type in all cases: functional
Neisseria gonorrhoeae [1] = test: Antibacterial activity against ciprofloxacin resistant Neisseria gonorrhoeae isolates by broth dilution method
How it was run: (§1)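 Neisseria gonorrhoeae clinical isolates tested by CLSI broth microdilution in Mueller-Hinton broth with 3% lysed horse blood, inoculated from a 0.5 McFarland suspension. Plates were incubated overnight at 35°C in 5% CO2, and the MIC was read as the lowest inhibitory concentration. Quality control strains were included in each run.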

Enterococcus faecium [2] = test: Antibacterial activity against Enterococcus faecium by broth dilution method
How it was run: (§2)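 Clinical isolates tested by CLSI broth microdilution in panels holding serial twofold drug dilutions in cation-adjusted Mueller-Hinton broth. Final inoculum 5 × 10^5 CFU/ml was made from a 0.5 McFarland suspension. Plates were incubated overnight at 35°C in ambient air, and the MIC was read as the lowest concentration inhibiting growth. Quality control strains were included in each run.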

Staphylococcus aureus [3] = test: Antibacterial activity against ciprofloxacin and methicillin resistant Staphylococcus aureus by broth dilution method; how it was run: as §2
Neisseria gonorrhoeae [4] = test: Antibacterial activity against moxifloxacin resistant Neisseria gonorrhoeae isolates by broth dilution method; how it was run: as §1
Streptococcus pneumoniae [5] = test: Antibacterial activity against Levofloxacin resistant Streptococcus pneumoniae by broth dilution method
How it was run: (§3)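 Streptococcus pneumoniae clinical isolates tested by CLSI broth microdilution. A 0.5 McFarland suspension was diluted into Mueller-Hinton broth with 3% lysed horse blood, then tested against serial drug dilutions. Plates were incubated overnight at 35°C in ambient air, and the MIC was read as the lowest inhibitory concentration. Quality control strains were included in each run.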

Escherichia coli [6] = test: Antibacterial activity against ciprofloxacin susceptible Escherichia coli by broth dilution method
How it was run: (§4)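 Broth microdilution per CLSI in panels spanning a dilution range of each agent. Cation-adjusted Mueller-Hinton broth, final inoculum 5 × 10^5 CFU/ml from a 0.5 McFarland suspension. Incubated overnight at 35°C in ambient air, with quality control strains in each run. MIC reported; values at or below the lowest concentration tested are given as that concentration.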

Pseudomonas aeruginosa = test: Antibacterial activity against Pseudomonas aeruginosa by broth dilution method
Enterococcus faecium [7] = test: Antibacterial activity against vancomycin resistant Enterococcus faecium by broth dilution method; how it was run: as §2
[8] = system: Staphylococcus epidermidis; test: Antibacterial activity against methicillin resistant coagulase negative Staphylococcus epidermidis by broth dilution method
Escherichia coli [9] = test: Antibacterial activity against ciprofloxacin resistant Escherichia coli by broth dilution method; how it was run: as §2
Enterococcus faecalis [10] = test: Antibacterial activity against vancomycin resistant Enterococcus faecalis by broth dilution method
Klebsiella pneumoniae = test: Antibacterial activity against Klebsiella pneumoniae by broth dilution method; how it was run: as §4
Streptococcus viridans = test: Antibacterial activity against Streptococcus viridans by broth dilution method
How it was run: (§5)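 Streptococci were tested by CLSI broth microdilution in Mueller-Hinton broth with 3% lysed horse blood, seeded from a 0.5 McFarland suspension. Incubated overnight at 35°C in ambient air, with quality control strains in each run. MIC taken over a per-agent dilution range.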

Haemophilus influenzae = test: Antibacterial activity against Haemophilus influenzae by broth dilution method
How it was run: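 Broth microdilution per CLSI using Haemophilus Test Medium broth, seeded from a 0.5 McFarland suspension. Incubated overnight at 35°C in ambient air, with quality control strains in each run. MIC read against a tested dilution range; values at the low limit are given as the lowest concentration.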

Acinetobacter baumannii = test: Antibacterial activity against Acinetobacter baumannii by broth dilution method; how it was run: as §4
Enterococcus faecalis [11] = test: Antibacterial activity against Enterococcus faecalis by broth dilution method
Proteus mirabilis = test: Antibacterial activity against Proteus mirabilis by broth dilution method
Neisseria gonorrhoeae [12] = test: Antibacterial activity against levofloxacin resistant Neisseria gonorrhoeae isolates by broth dilution method; how it was run: as §1
Citrobacter freundii = test: Antibacterial activity against Citrobacter freundii by broth dilution method; how it was run: as §4
Streptococcus pneumoniae [13] = test: Antibacterial activity against Levofloxacin susceptible Streptococcus pneumoniae by broth dilution method; how it was run: as §3
Staphylococcus aureus [14] = test: Antibacterial activity against ciprofloxacin susceptible and methicillin resistant Staphylococcus aureus by broth dilution method; how it was run: as §2
Staphylococcus = test: Antibacterial activity against methicillin resistant coagulase negative Staphylococcus by broth dilution method
Enterobacter cloacae = test: Antibacterial activity against Enterobacter cloacae by broth dilution method
Streptococcus pyogenes = test: Antibacterial activity against Streptococcus pyogenes by broth dilution method; how it was run: as §5
Staphylococcus aureus [15] = test: Antibacterial activity against methicillin susceptible Staphylococcus aureus by broth dilution method
Streptococcus agalactiae = test: Antibacterial activity against Streptococcus agalactiae by broth dilution method; how it was run: as §5

COc1c(N2C[C@@H]3CCCN[C@@H]3C2)c(F)cc2c(=O)c(C(=O)O)cn(C3CC3)c12 [MOXIFLOXACIN]
MIC (Neisseria gonorrhoeae [1]): 2 µg/mL (≈ 4.98 µM)
MIC50 (Enterococcus faecium [2]): > 8 µg/mL
MIC90 (Enterococcus faecium [2]): > 8 µg/mL
MIC50 (Staphylococcus aureus [3]): 4 µg/mL (≈ 9.96 µM)
MIC90 (Staphylococcus aureus [3]): 4 µg/mL (≈ 9.96 µM)
MIC (Neisseria gonorrhoeae [4]): 0.5 µg/mL (≈ 1.25 µM)
MIC (Streptococcus pneumoniae [5]): 2 µg/mL (≈ 4.98 µM)
MIC50 (Streptococcus pneumoniae [5]): 2 µg/mL (≈ 4.98 µM)
MIC90 (Streptococcus pneumoniae [5]): 8 µg/mL (≈ 19.9 µM)
MIC50 (Escherichia coli [6]): 0.5 µg/mL (≈ 1.25 µM)
MIC90 (Escherichia coli [6]): 1 µg/mL (≈ 2.49 µM)
MIC50 (Pseudomonas aeruginosa): > 8 µg/mL
MIC90 (Pseudomonas aeruginosa): > 8 µg/mL
MIC (Enterococcus faecium [7]): 1 µg/mL (≈ 2.49 µM)
MIC50 [8]: 0.12 µg/mL (≈ 0.299 µM)
MIC90 [8]: 2 µg/mL (≈ 4.98 µM)
MIC50 (Escherichia coli [9]): > 8 µg/mL
MIC90 (Escherichia coli [9]): > 8 µg/mL
MIC50 (Enterococcus faecalis [10]): 0.5 µg/mL (≈ 1.25 µM)
MIC50 (Klebsiella pneumoniae): 4 µg/mL (≈ 9.96 µM)
MIC90 (Klebsiella pneumoniae): > 8 µg/mL
MIC50 (Streptococcus viridans): 0.12 µg/mL (≈ 0.299 µM)
MIC90 (Streptococcus viridans): 0.25 µg/mL (≈ 0.623 µM)
MIC50 (Haemophilus influenzae): 0.25 µg/mL (≈ 0.623 µM)
MIC90 (Haemophilus influenzae): > 8 µg/mL
MIC50 (Acinetobacter baumannii): 1 µg/mL (≈ 2.49 µM)
MIC90 (Acinetobacter baumannii): > 8 µg/mL
MIC50 (Enterococcus faecalis [11]): 0.5 µg/mL (≈ 1.25 µM)
MIC90 (Enterococcus faecalis [11]): > 8 µg/mL
MIC50 (Proteus mirabilis): 8 µg/mL (≈ 19.9 µM)
MIC90 (Proteus mirabilis): > 8 µg/mL
MIC (Neisseria gonorrhoeae [12]): 1 µg/mL (≈ 2.49 µM)
MIC50 (Citrobacter freundii): 0.5 µg/mL (≈ 1.25 µM)
MIC90 (Citrobacter freundii): 8 µg/mL (≈ 19.9 µM)

C[C@H]1COc2c(N3CCN(C)CC3)c(F)cc3c(=O)c(C(=O)O)cn1c23.C[C@H]1COc2c(N3CCN(C)CC3)c(F)cc3c(=O)c(C(=O)O)cn1c23.O [LEVOFLOXACIN]
MIC (Neisseria gonorrhoeae [1]): 2 µg/mL
MIC50 (Streptococcus pneumoniae [13]): 1 µg/mL
MIC90 (Streptococcus pneumoniae [13]): 2 µg/mL
MIC50 (Staphylococcus aureus [14]): 0.25 µg/mL
MIC90 (Staphylococcus aureus [14]): 0.25 µg/mL
MIC50 (Enterococcus faecium [2]): > 16 µg/mL
MIC90 (Enterococcus faecium [2]): > 16 µg/mL
MIC50 (Staphylococcus): 0.5 µg/mL
MIC90 (Staphylococcus): 8 µg/mL
MIC50 (Staphylococcus aureus [3]): 16 µg/mL
MIC90 (Staphylococcus aureus [3]): 16 µg/mL
MIC (Neisseria gonorrhoeae [4]): 0.5 µg/mL
MIC50 (Streptococcus pneumoniae [5]): 16 µg/mL
MIC90 (Streptococcus pneumoniae [5]): > 16 µg/mL
MIC50 (Escherichia coli [6]): 0.5 µg/mL
MIC90 (Escherichia coli [6]): 1 µg/mL
MIC50 (Pseudomonas aeruginosa): 8 µg/mL
MIC90 (Pseudomonas aeruginosa): > 16 µg/mL
MIC (Enterococcus faecium [7]): 2 µg/mL
MIC50 [8]: 0.5 µg/mL
MIC90 [8]: 8 µg/mL
MIC50 (Escherichia coli [9]): > 16 µg/mL
MIC90 (Escherichia coli [9]): > 16 µg/mL
MIC50 (Enterococcus faecalis [10]): 2 µg/mL
MIC50 (Enterobacter cloacae): 2 µg/mL
MIC90 (Enterobacter cloacae): 16 µg/mL
MIC50 (Streptococcus pyogenes): 1 µg/mL
MIC90 (Streptococcus pyogenes): 2 µg/mL
MIC50 (Klebsiella pneumoniae): 2 µg/mL
MIC90 (Klebsiella pneumoniae): > 16 µg/mL
MIC50 (Streptococcus viridans): 1 µg/mL
MIC90 (Streptococcus viridans): 2 µg/mL
MIC50 (Staphylococcus aureus [15]): 0.25 µg/mL
MIC90 (Staphylococcus aureus [15]): 1 µg/mL
MIC50 (Haemophilus influenzae): 0.25 µg/mL
MIC90 (Haemophilus influenzae): 8 µg/mL
MIC50 (Acinetobacter baumannii): 2 µg/mL
MIC90 (Acinetobacter baumannii): 16 µg/mL
MIC50 (Enterococcus faecalis [11]): 2 µg/mL
MIC90 (Enterococcus faecalis [11]): > 16 µg/mL
MIC50 (Proteus mirabilis): 2 µg/mL
MIC90 (Proteus mirabilis): > 16 µg/mL
MIC (Neisseria gonorrhoeae [12]): 1 µg/mL
MIC50 (Streptococcus agalactiae): 1 µg/mL
MIC90 (Streptococcus agalactiae): 2 µg/mL
MIC50 (Citrobacter freundii): 0.12 µg/mL
MIC90 (Citrobacter freundii): 2 µg/mL

COc1c(N2C[C@@H](C)C[C@H](N)C2)ccc2c(=O)c(C(=O)O)cn(C3CC3)c12.O=C(O)CC(O)C(=O)O [NEMONOXACIN MALIC ACID]
MIC (Neisseria gonorrhoeae [1]): 0.25 µg/mL
MIC50 (Streptococcus pneumoniae [13]): 0.12 µg/mL
MIC90 (Streptococcus pneumoniae [13]): 0.12 µg/mL
MIC50 (Staphylococcus aureus [14]): 0.03 µg/mL
MIC90 (Staphylococcus aureus [14]): 0.06 µg/mL
MIC50 (Enterococcus faecium [2]): 4 µg/mL
MIC90 (Enterococcus faecium [2]): 8 µg/mL
MIC50 (Staphylococcus): 0.12 µg/mL
MIC90 (Staphylococcus): 0.5 µg/mL
MIC50 (Staphylococcus aureus [3]): 1 µg/mL
MIC90 (Staphylococcus aureus [3]): 1 µg/mL
MIC (Neisseria gonorrhoeae [4]): 0.25 µg/mL
MIC50 (Streptococcus pneumoniae [5]): 1 µg/mL
MIC90 (Streptococcus pneumoniae [5]): 2 µg/mL
MIC50 (Escherichia coli [6]): 1 µg/mL
MIC90 (Escherichia coli [6]): 2 µg/mL
MIC50 (Pseudomonas aeruginosa): 16 µg/mL
MIC90 (Pseudomonas aeruginosa): > 16 µg/mL
MIC50 (Enterococcus faecium [7]): 4 µg/mL
MIC90 (Enterococcus faecium [7]): 8 µg/mL
MIC50 [8]: 0.12 µg/mL
MIC90 [8]: 0.5 µg/mL
MIC50 (Escherichia coli [9]): > 16 µg/mL
MIC90 (Escherichia coli [9]): > 16 µg/mL
MIC50 (Enterococcus faecalis [10]): 0.25 µg/mL
MIC90 (Enterococcus faecalis [10]): 4 µg/mL
MIC50 (Enterobacter cloacae): 4 µg/mL
MIC90 (Enterobacter cloacae): > 16 µg/mL
MIC50 (Streptococcus pyogenes): 0.12 µg/mL
MIC90 (Streptococcus pyogenes): 0.12 µg/mL
MIC50 (Klebsiella pneumoniae): 4 µg/mL
MIC90 (Klebsiella pneumoniae): > 16 µg/mL
MIC50 (Streptococcus viridans): 0.12 µg/mL
MIC90 (Streptococcus viridans): 0.25 µg/mL
MIC50 (Staphylococcus aureus [15]): 0.03 µg/mL
MIC90 (Staphylococcus aureus [15]): 0.12 µg/mL
MIC50 (Haemophilus influenzae): 0.12 µg/mL
MIC90 (Haemophilus influenzae): 4 µg/mL
MIC50 (Acinetobacter baumannii): 4 µg/mL
MIC90 (Acinetobacter baumannii): > 16 µg/mL
MIC50 (Enterococcus faecalis [11]): 0.25 µg/mL
MIC90 (Enterococcus faecalis [11]): 4 µg/mL
MIC50 (Proteus mirabilis): 8 µg/mL
MIC90 (Proteus mirabilis): > 16 µg/mL
MIC (Neisseria gonorrhoeae [12]): 0.25 µg/mL
MIC (Streptococcus agalactiae): 0.12 µg/mL
MIC50 (Streptococcus agalactiae): 0.12 µg/mL
MIC90 (Streptococcus agalactiae): 0.25 µg/mL
MIC50 (Citrobacter freundii): 0.5 µg/mL
MIC90 (Citrobacter freundii): 4 µg/mL
